Measured values from different studies.
Each line is one published result; the experiments were not run side by side.
Target: NUAK family SNF1-like kinase 2 (NUAK2, Homo sapiens, UniProt Q9H093)
Residues used in one study (Q9H093 1-628): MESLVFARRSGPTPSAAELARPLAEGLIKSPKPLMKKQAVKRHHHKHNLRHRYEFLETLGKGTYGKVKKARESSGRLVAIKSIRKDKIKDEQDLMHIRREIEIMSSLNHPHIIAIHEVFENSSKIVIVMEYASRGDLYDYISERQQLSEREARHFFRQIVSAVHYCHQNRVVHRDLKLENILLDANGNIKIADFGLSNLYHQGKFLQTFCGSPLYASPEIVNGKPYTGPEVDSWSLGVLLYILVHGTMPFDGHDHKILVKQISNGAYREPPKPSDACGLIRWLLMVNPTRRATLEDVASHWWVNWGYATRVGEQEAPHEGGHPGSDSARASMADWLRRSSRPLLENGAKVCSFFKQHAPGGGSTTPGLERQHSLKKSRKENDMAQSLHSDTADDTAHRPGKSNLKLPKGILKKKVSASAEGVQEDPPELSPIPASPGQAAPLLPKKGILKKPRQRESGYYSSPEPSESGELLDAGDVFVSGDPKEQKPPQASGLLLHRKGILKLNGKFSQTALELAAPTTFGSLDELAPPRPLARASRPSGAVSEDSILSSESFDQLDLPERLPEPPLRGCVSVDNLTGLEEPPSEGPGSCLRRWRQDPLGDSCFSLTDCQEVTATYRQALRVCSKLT

SMILES	assay	conditions	quantity	value
Nc1ncnc2occ(-c3ccc(NC(=O)Nc4cc(C(F)(F)F)ccc4F)cc3)c12	cell-free assay, inhibitor	20 µM	remaining signal	30%
COc1cc(-c2cn(C3CCc4c(F)cccc4N(CC(F)(F)F)C3=O)nn2)ccc1-n1cnc(C)c1 (centres unmarked)	cell-free assay, competition with immobilised ligand	1 µM	remaining binding	100%
C#Cc1cccc(Nc2ncnc3cc(OCCOC)c(OCCOC)cc23)c1	cell-free assay	0.5 µM	remaining signal	95.3%
O=C(Nc1cnn(-c2csc(C(=O)NC3COC3)c2)c1)Nc1ccccc1Cl	enzyme activity, inhibitor	5 µM	remaining activity	99.8%
O=C(O)c1cc(-c2ccc(C3CCNCC3)cc2)c2ccc(-c3ccc(C(F)(F)F)cc3)cc2c1	cell-free assay, competition with immobilised ligand	1 µM	remaining binding	100%
Cc1ccc(C(=O)Nc2ccc(CN3CCN(C)CC3)c(C(F)(F)F)c2)cc1C#Cc1cnc2cccnn12	enzyme activity, inhibitor	23.5 nM	remaining activity	84%
CN(c1ccnc(CNc2nc(Nc3ccc4c(c3)CC(=O)N4)ncc2C(F)(F)F)n1)S(C)(=O)=O	cell-free assay, competition with immobilised ligand	1 µM	remaining binding	7.6%
N#CCCc1ccc2c(c1)-c1[nH]c3ccc([N+](=O)[O-])cc3c1CC(=O)N2	cell-free assay	0.5 µM	remaining signal	67.6%
O=C(Nc1cnn(-c2csc(C(=O)NC3COC3)c2)c1)Nc1c(F)cccc1Cl	enzyme activity, inhibitor	5 µM	remaining activity	97.8%
COc1cc(Cl)c(C(=O)N[C@@H](CN[C@H]2CC[C@@H](N)CC2)Cc2ccc(C#N)cc2)cc1-c1ccc(CN[C@H](C)c2ccc(C)cc2)o1	enzyme activity, inhibitor	1 µM	remaining activity	93%
COc1ccc2c(O[C@@H]3C[C@H]4C(=O)N[C@]5(C(=O)O)CC5/C=C\CCCCC[C@H](NC(=O)OC5CCCC5)C(=O)N4C3)cc(-c3csc(NC(=O)C(C)C)n3)nc2c1C (some centres unmarked)	cell-free assay, competition with immobilised ligand	1 µM	remaining binding	91%
CC(C)(C)c1nc2c(s1)c1nc(N)ncc1c1ccc(NS(=O)(=O)c3c(F)cccc3F)c(F)c12	enzyme activity, inhibitor, radiometric	1 µM	remaining activity	81%
CN1CC(Oc2cnc(C#N)cc2-c2ccn3nc(NC(=O)C4CC4)cc3c2)C1	enzyme activity, inhibitor	1 µM	inhibition	-8%
O=C1Nc2ccc(Cl)cc2C1=Cc1cc(Cl)c(O)c(Cl)c1	cell-free assay	0.5 µM	remaining signal	78.7%
CC(C)(C)c1nc(-c2cccc(NS(=O)(=O)c3c(F)cccc3F)c2F)c(-c2ccnc(N)n2)s1	enzyme activity, inhibitor, radiometric	1 µM	remaining activity	90%
CC(C)(O)[C@H]1CC[C@H](Nc2ccc3ncc(-c4cccc(C(F)(F)F)c4)n3n2)CC1	enzyme activity, inhibitor	1 µM	remaining activity	84.9%
CC/C(=N\NC(=O)NCc1cccc(O)c1)c1ccc(O)c(C)c1O	enzyme activity, inhibitor	0.1 µM	inhibition	12.5%
